# Data: ChEMBL document CHEMBL2062435, “Synthesis and in vitro antibacterial activity of gemifloxacin derivatives containing a substituted benzyloxime moiety” (2012)
# System: Klebsiella pneumoniae
# Experiment: Antimicrobial activity against extended spectrum beta-lactamases-producing Klebsiella pneumoniae 10-3 after 18-24 hrs by two-fold serial dilution method
# Type: functional
# Method in brief: (§1)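 Agar-medium twofold serial dilution against Gram-positive and Gram-negative strains; MIC taken as the lowest compound concentration giving complete inhibition of bacterial growth after incubation at 35 °C for 18-24 h.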
row,Structure (SMILES),MIC [µg/mL]
1,COc1cc(CO/N=C2\CN(c3nc4c(cc3F)c(=O)c(C(=O)O)cn4C3CC3)CC2CN)c([N+](=O)[O-])cc1OC.CS(=O)(=O)O (racemic),> 128

# System: Enterococcus faecalis
# Experiment: Antimicrobial activity against Enterococcus faecalis 10-7 after 18-24 hrs by two-fold serial dilution method
# Type: functional
# Method in brief: as §1
row,Structure (SMILES),MIC [µg/mL]
1,COc1cc(CO/N=C2\CN(c3nc4c(cc3F)c(=O)c(C(=O)O)cn4C3CC3)CC2CN)c([N+](=O)[O-])cc1OC.CS(=O)(=O)O (racemic),2

# System: Enterococcus faecium
# Experiment: Antimicrobial activity against Enterococcus faecium 10-5 after 18-24 hrs by two-fold serial dilution method
# Type: functional
# Method in brief: as §1
row,Structure (SMILES),MIC [µg/mL]
1,COc1cc(CO/N=C2\CN(c3nc4c(cc3F)c(=O)c(C(=O)O)cn4C3CC3)CC2CN)c([N+](=O)[O-])cc1OC.CS(=O)(=O)O (racemic),8

# System: Streptococcus pneumoniae
# Experiment: Antimicrobial activity against extended spectrum beta-lactamases-producing Streptococcus pneumoniae 10-1 after 18-24 hrs by two-fold serial dilution method
# Type: functional
# Method in brief: as §1
row,Structure (SMILES),MIC [µg/mL]
1,COc1cc(CO/N=C2\CN(c3nc4c(cc3F)c(=O)c(C(=O)O)cn4C3CC3)CC2CN)c([N+](=O)[O-])cc1OC.CS(=O)(=O)O (racemic),1

# System: Staphylococcus epidermidis
# Experiment: Antimicrobial activity against extended spectrum beta-lactamases-producing methicillin-sensitive Staphylococcus epidermidis 10-13 after 18-24 hrs by two-fold serial dilution method
# Type: functional
# Method in brief: as §1
row,Structure (SMILES),MIC [µg/mL]
1,COc1cc(CO/N=C2\CN(c3nc4c(cc3F)c(=O)c(C(=O)O)cn4C3CC3)CC2CN)c([N+](=O)[O-])cc1OC.CS(=O)(=O)O (racemic),0.25

# System: Escherichia coli
# Experiment: Antimicrobial activity against Escherichia coli 10-2 after 18-24 hrs by two-fold serial dilution method
# Type: functional
# Method in brief: as §1
row,Structure (SMILES),MIC [µg/mL]
1,COc1cc(CO/N=C2\CN(c3nc4c(cc3F)c(=O)c(C(=O)O)cn4C3CC3)CC2CN)c([N+](=O)[O-])cc1OC.CS(=O)(=O)O (racemic),8

# System: Klebsiella pneumoniae
# Experiment: Antimicrobial activity against Klebsiella pneumoniae 10-2 after 18-24 hrs by two-fold serial dilution method
# Type: functional
# Method in brief: as §1
row,Structure (SMILES),MIC [µg/mL]
1,COc1cc(CO/N=C2\CN(c3nc4c(cc3F)c(=O)c(C(=O)O)cn4C3CC3)CC2CN)c([N+](=O)[O-])cc1OC.CS(=O)(=O)O (racemic),> 128

# System: Escherichia coli
# Experiment: Antimicrobial activity against Escherichia coli ATCC 25922 after 18-24 hrs by two-fold serial dilution method
# Type: functional
# Method in brief: as §1
row,Structure (SMILES),MIC [µg/mL]
1,COc1cc(CO/N=C2\CN(c3nc4c(cc3F)c(=O)c(C(=O)O)cn4C3CC3)CC2CN)c([N+](=O)[O-])cc1OC.CS(=O)(=O)O (racemic),0.25

# System: Escherichia coli
# Experiment: Antimicrobial activity against Escherichia coli 10-1 after 18-24 hrs by two-fold serial dilution method
# Type: functional
# Method in brief: as §1
row,Structure (SMILES),MIC [µg/mL]
1,COc1cc(CO/N=C2\CN(c3nc4c(cc3F)c(=O)c(C(=O)O)cn4C3CC3)CC2CN)c([N+](=O)[O-])cc1OC.CS(=O)(=O)O (racemic),> 128

# System: Pseudomonas aeruginosa
# Experiment: Antimicrobial activity against extended spectrum beta-lactamases-producing Pseudomonas aeruginosa 10-15 after 18-24 hrs by two-fold serial dilution method
# Type: functional
# Method in brief: as §1
row,Structure (SMILES),MIC [µg/mL]
1,COc1cc(CO/N=C2\CN(c3nc4c(cc3F)c(=O)c(C(=O)O)cn4C3CC3)CC2CN)c([N+](=O)[O-])cc1OC.CS(=O)(=O)O (racemic),32

# System: Staphylococcus epidermidis
# Experiment: Antimicrobial activity against extended spectrum beta-lactamases-producing methicillin-resistant Staphylococcus epidermidis 10-10 after 18-24 hrs by two-fold serial dilution method
# Type: functional
# Method in brief: (§2)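 Agar twofold serial dilution MIC against clinical isolates. MIC was taken as the lowest concentration giving complete inhibition of bacterial growth after incubation at 35 °C for 18-24 h.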
row,Structure (SMILES),MIC [µg/mL]
1,COc1cc(CO/N=C2\CN(c3nc4c(cc3F)c(=O)c(C(=O)O)cn4C3CC3)CC2CN)c([N+](=O)[O-])cc1OC.CS(=O)(=O)O (racemic),1

# System: Klebsiella pneumoniae
# Experiment: Antimicrobial activity against extended spectrum beta-lactamases-producing Klebsiella pneumoniae 10-2 after 18-24 hrs by two-fold serial dilution method
# Type: functional
# Method in brief: as §1
row,Structure (SMILES),MIC [µg/mL]
1,COc1cc(CO/N=C2\CN(c3nc4c(cc3F)c(=O)c(C(=O)O)cn4C3CC3)CC2CN)c([N+](=O)[O-])cc1OC.CS(=O)(=O)O (racemic),> 128

# System: Staphylococcus aureus
# Experiment: Antimicrobial activity against extended spectrum beta-lactamases-producing methicillin-resistant Staphylococcus aureus 10-11 after 18-24 hrs by two-fold serial dilution method
# Type: functional
# Method in brief: as §2
row,Structure (SMILES),MIC [µg/mL]
1,COc1cc(CO/N=C2\CN(c3nc4c(cc3F)c(=O)c(C(=O)O)cn4C3CC3)CC2CN)c([N+](=O)[O-])cc1OC.CS(=O)(=O)O (racemic),2

# System: Staphylococcus epidermidis
# Experiment: Antimicrobial activity against extended spectrum beta-lactamases-producing methicillin-sensitive Staphylococcus epidermidis 10-15 after 18-24 hrs by two-fold serial dilution method
# Type: functional
# Method in brief: as §1
row,Structure (SMILES),MIC [µg/mL]
1,COc1cc(CO/N=C2\CN(c3nc4c(cc3F)c(=O)c(C(=O)O)cn4C3CC3)CC2CN)c([N+](=O)[O-])cc1OC.CS(=O)(=O)O (racemic),8

# System: Streptococcus pneumoniae
# Experiment: Antimicrobial activity against extended spectrum beta-lactamases-producing Streptococcus pneumoniae 10-4 after 18-24 hrs by two-fold serial dilution method
# Type: functional
# Method in brief: as §1
row,Structure (SMILES),MIC [µg/mL]
1,COc1cc(CO/N=C2\CN(c3nc4c(cc3F)c(=O)c(C(=O)O)cn4C3CC3)CC2CN)c([N+](=O)[O-])cc1OC.CS(=O)(=O)O (racemic),0.125

# System: Klebsiella pneumoniae
# Experiment: Antimicrobial activity against Klebsiella pneumoniae 10-3 after 18-24 hrs by two-fold serial dilution method
# Type: functional
# Method in brief: as §1
row,Structure (SMILES),MIC [µg/mL]
1,COc1cc(CO/N=C2\CN(c3nc4c(cc3F)c(=O)c(C(=O)O)cn4C3CC3)CC2CN)c([N+](=O)[O-])cc1OC.CS(=O)(=O)O (racemic),4

# System: Escherichia coli
# Experiment: Antimicrobial activity against Escherichia coli 10-3 after 18-24 hrs by two-fold serial dilution method
# Type: functional
# Method in brief: as §1
row,Structure (SMILES),MIC [µg/mL]
1,COc1cc(CO/N=C2\CN(c3nc4c(cc3F)c(=O)c(C(=O)O)cn4C3CC3)CC2CN)c([N+](=O)[O-])cc1OC.CS(=O)(=O)O (racemic),32

# System: Pseudomonas aeruginosa
# Experiment: Antimicrobial activity against extended spectrum beta-lactamases-producing Pseudomonas aeruginosa 10-20 after 18-24 hrs by two-fold serial dilution method
# Type: functional
# Method in brief: as §1
row,Structure (SMILES),MIC [µg/mL]
1,COc1cc(CO/N=C2\CN(c3nc4c(cc3F)c(=O)c(C(=O)O)cn4C3CC3)CC2CN)c([N+](=O)[O-])cc1OC.CS(=O)(=O)O (racemic),32
